Test results reported in ChEMBL document CHEMBL1155246, “Synthesis, antioxidant properties and radioprotective effects of new benzothiazoles and thiadiazoles” (Bioorg Med Chem, 2009).

Columns and labels:
[1] = test system: Radical scavenging activity; assay: Antioxidant activity assessed as DPPH free radical scavenging activity by UV spectroscopic method; format: functional
[2] = Antioxidant activity assessed as ABTS free radical scavenging activity by radical cation discoloration assay; format: functional
Procedure, shortened: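 ABTS radical cation made by mixing aqueous 7.0 mM ABTS with potassium persulfate to 3.5 mM final and holding overnight in the dark. It was diluted with ethanol to an initial A734 of 0.70 at 30 °C. Test compound was added at several concentrations. Absorbance at 734 nm was read at 0, 0.5 and 1 min, then every 5 min to steady state. IC50 was taken as the concentration giving 50% reduction of the radical cation.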

[3] = Acute toxicity in Swiss CD1 mouse assessed as lethality after 48 hrs; format: organism-based; settings: in vivo
Procedure, shortened: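 Male six-week-old Swiss CD1 mice; compound given intraperitoneally at different concentrations; deaths counted at 48 h to derive LD50tox/48H, the concentration killing 50% of animals.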

Mus musculus [4] = assay: Radioprotective activity against gamma radiation-induced toxicity in Swiss CD1 mouse assessed as survival at 368 mg/kg, ip administered 90 mins before 8.2 Gy irradiation measured after 30 days; format: functional; settings: Swiss CD1, light or radiation study, route intraperitoneal
Procedure, shortened: (§1)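 Male six-week-old Swiss CD1 mice, 10 per group; compound in Mygliol 812 given ip (20 ml/kg) at maximum tolerated dose (1/2 LD50tox/48H) 90 min before 60Co gamma irradiation (300 mGy/min) at 8.2 Gy (LD99.9/30days) or 10.2 Gy; survival percentage at day 30.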

Mus musculus [5] = assay: Radioprotective activity against gamma radiation-induced toxicity in Swiss CD1 mouse assessed as survival at 368 mg/kg, ip administered 90 mins before 10.2 Gy irradiation measured after 30 days; format: functional; settings: Swiss CD1, light or radiation study, route intraperitoneal; procedure, shortened: as §1
Mus musculus [6] = assay: Radioprotective activity against gamma radiation-induced toxicity in Swiss CD1 mouse assessed as survival at 340 mg/kg, ip administered 90 mins before 8.2 Gy irradiation measured after 30 days; format: functional; settings: Swiss CD1, light or radiation study, route intraperitoneal; procedure, shortened: as §1
Mus musculus [7] = assay: Radioprotective activity against gamma radiation-induced toxicity in Swiss CD1 mouse assessed as survival at 340 mg/kg, ip administered 90 mins before 10.2 Gy irradiation measured after 30 days; format: functional; settings: Swiss CD1, light or radiation study, route intraperitoneal; procedure, shortened: as §1
Mus musculus [8] = assay: Radioprotective activity against gamma radiation-induced toxicity in Swiss CD1 mouse assessed as survival at 308 mg/kg, ip administered 90 mins before 8.2 Gy irradiation measured after 30 days; format: functional; settings: Swiss CD1, light or radiation study, route intraperitoneal; procedure, shortened: as §1
Mus musculus [9] = assay: Radioprotective activity against gamma radiation-induced toxicity in Swiss CD1 mouse assessed as survival at 308 mg/kg, ip administered 90 mins before 10.2 Gy irradiation measured after 30 days; format: functional; settings: Swiss CD1, light or radiation study, route intraperitoneal; procedure, shortened: as §1
Mus musculus [10] = assay: Radioprotective activity against gamma radiation-induced toxicity in B6D2F1 mouse assessed as survival at 260 mg/kg, ip administered 15 mins before 8.8 Gy irradiation measured after 30 days; format: functional; settings: B6D2F1, light or radiation study, route intraperitoneal
Mus musculus [11] = assay: Radioprotective activity against gamma radiation-induced toxicity in Swiss CD1 mouse assessed as survival at 260 mg/kg, ip administered 90 mins before 8.2 Gy irradiation measured after 30 days; format: functional; settings: Swiss CD1, light or radiation study, route intraperitoneal; procedure, shortened: as §1
Mus musculus [12] = assay: Radioprotective activity against gamma radiation-induced toxicity in Swiss CD1 mouse assessed as survival at 260 mg/kg, ip administered 90 mins before 10.2 Gy irradiation measured after 30 days; format: functional; settings: Swiss CD1, light or radiation study, route intraperitoneal; procedure, shortened: as §1
Mus musculus [13] = assay: Radioprotective activity against gamma radiation-induced toxicity in B6D2F1 mouse assessed as survival at 260 mg/kg, ip administered 15 mins before 10.8 Gy irradiation measured after 30 days; format: functional; settings: B6D2F1, light or radiation study, route intraperitoneal
Mus musculus [14] = assay: Radioprotective activity against gamma radiation-induced toxicity in Swiss CD1 mouse assessed as survival at 349 mg/kg, ip administered 90 mins before 8.2 Gy irradiation measured after 30 days; format: functional; settings: Swiss CD1, light or radiation study, route intraperitoneal; procedure, shortened: as §1
Mus musculus [15] = assay: Radioprotective activity against gamma radiation-induced toxicity in Swiss CD1 mouse assessed as survival at 349 mg/kg, ip administered 90 mins before 10.2 Gy irradiation measured after 30 days; format: functional; settings: Swiss CD1, light or radiation study, route intraperitoneal; procedure, shortened: as §1
Mus musculus [16] = assay: Radioprotective activity against gamma radiation-induced toxicity in B6D2F1 mouse assessed as survival at 480 mg/kg, ip administered 15 mins before 8.8 Gy irradiation measured after 30 days; format: functional; settings: B6D2F1, light or radiation study, route intraperitoneal
Mus musculus [17] = assay: Radioprotective activity against gamma radiation-induced toxicity in B6D2F1 mouse assessed as survival at 240 mg/kg, ip administered 15 mins before 8.8 Gy irradiation measured after 30 days; format: functional; settings: B6D2F1, light or radiation study, route intraperitoneal
Mus musculus [18] = assay: Radioprotective activity against gamma radiation-induced toxicity in Swiss CD1 mouse assessed as survival at 480 mg/kg, ip administered 90 mins before 8.2 Gy irradiation measured after 30 days; format: functional; settings: Swiss CD1, light or radiation study, route intraperitoneal; procedure, shortened: as §1
Mus musculus [19] = assay: Radioprotective activity against gamma radiation-induced toxicity in Swiss CD1 mouse assessed as survival at 480 mg/kg, ip administered 90 mins before 10.2 Gy irradiation measured after 30 days; format: functional; settings: Swiss CD1, light or radiation study, route intraperitoneal; procedure, shortened: as §1
Mus musculus [20] = assay: Radioprotective activity against gamma radiation-induced toxicity in B6D2F1 mouse assessed as survival at 400 mg/kg, ip administered 15 mins before 8.8 Gy irradiation measured after 30 days; format: functional; settings: B6D2F1, light or radiation study, route intraperitoneal
Mus musculus [21] = assay: Radioprotective activity against gamma radiation-induced toxicity in B6D2F1 mouse assessed as survival at 400 mg/kg, ip administered 15 mins before 10.8 Gy irradiation measured after 30 days; format: functional; settings: B6D2F1, light or radiation study, route intraperitoneal
Mus musculus [22] = assay: Radioprotective activity against gamma radiation-induced toxicity in Swiss CD1 mouse assessed as survival at 400 mg/kg, ip administered 90 mins before 8.2 Gy irradiation measured after 30 days; format: functional; settings: Swiss CD1, light or radiation study, route intraperitoneal; procedure, shortened: as §1
Mus musculus [23] = assay: Radioprotective activity against gamma radiation-induced toxicity in Swiss CD1 mouse assessed as survival at 400 mg/kg, ip administered 90 mins before 10.2 Gy irradiation measured after 30 days; format: functional; settings: Swiss CD1, light or radiation study, route intraperitoneal; procedure, shortened: as §1

SMILES	IC50 [1] [µM]	IC50 ([2]; read-out: IC50) [µM]	also measured
N=c1sc2ccccc2n1CCO	> 4000		
CCSc1nn(CCSS(=O)(=O)O)c(=N)s1		8.32	
Cc1ccc2c(c1)sc(=N)n2CCO	> 4000		
CCOc1ccc2c(c1)sc(=N)n2CCSS(=O)(=O)O			IC50 [2]: ND(Insoluble)
CCSc1nnc(NCCS)s1	110	390	LD50 at 48 h [3]: > 736 mg/kg; survival at 368 mg/kg (Mus musculus [4]): 0%; survival at 368 mg/kg (Mus musculus [5]): 0%
CCc1nnc(S)s1	84	21.3	LD50 at 48 h [3]: > 680 mg/kg; survival at 340 mg/kg (Mus musculus [6]): 30%; survival at 340 mg/kg (Mus musculus [7]): 0%
SCCNc1nc2ccccc2s1	1390	1520	LD50 at 48 h [3]: > 616 mg/kg; survival at 308 mg/kg (Mus musculus [8]): 60%; survival at 308 mg/kg (Mus musculus [9]): 0%
CCc1nn(CCSS(=O)(=O)O)c(=N)s1		51.9	
Cc1ccc2nc(S)sc2c1	91	76.7	LD50 at 48 h [3]: > 520 mg/kg; survival at 260 mg/kg (Mus musculus [10]): 100%; survival at 260 mg/kg (Mus musculus [11]): 80%; survival at 260 mg/kg (Mus musculus [12]): 0%; survival at 260 mg/kg (Mus musculus [13]): 0%
CCSc1nnc(S)s1	53	23.1	LD50 at 48 h [3]: 698 mg/kg; survival at 349 mg/kg (Mus musculus [14]): 0%; survival at 349 mg/kg (Mus musculus [15]): 0%
N=c1sc2ccccc2n1CCSS(=O)(=O)O			IC50 [2]: ND(Insoluble)
CCc1nn(CCSP(=O)(O)O)c(=N)s1		90.3	
Cc1ccc2c(c1)sc(=N)n2CCSS(=O)(=O)O			IC50 [2]: ND(Insoluble)
CCSc1nn(CCSP(=O)(O)O)c(=N)s1		76.9	
Sc1nc2ccccc2s1 [2-MERCAPTOBENZOTHIAZOLE]	92	79.8	LD50 at 48 h [3]: > 960 mg/kg; survival at 480 mg/kg (Mus musculus [16]): 100%; survival at 240 mg/kg (Mus musculus [17]): 90%; survival at 480 mg/kg (Mus musculus [18]): 60%; survival at 480 mg/kg (Mus musculus [19]): 0%
NCCCNCCSP(=O)(O)O [AMIFOSTINE]	100		LD50 at 48 h [3]: 800 mg/kg; survival at 400 mg/kg (Mus musculus [20]): 100%; survival at 400 mg/kg (Mus musculus [21]): 60%; survival at 400 mg/kg (Mus musculus [22]): 50%; survival at 400 mg/kg (Mus musculus [23]): 20%
O=C1O[C@H]([C@@H](O)CO)C(O)=C1O [ASCORBIC ACID]	20	46.5	
N[C@@H](CCC(=O)N[C@@H](CS)C(=O)NCC(=O)O)C(=O)O [GLUTATHIONE]	96		
Cc1c(C)c2c(c(C)c1O)CCC(C)(C(=O)O)O2 (stereo not drawn) [TROLOX]	34		

Continued, in another order:

IC50 [1] [µM]	SMILES	IC50 ([2]; read-out: IC50) [µM]	also measured
> 4000	CCOc1ccc2nc(N)sc2c1		
3170	Cc1ccc2nc(NCCS)sc2c1	4040	
2400	CCc1nn(CCO)c(=N)s1		
3500	CCSc1nn(CCO)c(=N)s1		
> 4000	CCc1nnc(N)s1		
46	CCOc1ccc2nc(S)sc2c1	88.4	
> 4000	CCC(=O)Nc1nc2ccccc2s1		
1400	CCOc1ccc2c(c1)sc(=N)n2CCO		
> 4000	CCSc1nnc(N)s1		
> 4000	CCC(=O)Nc1nc2ccc(C)cc2s1		
> 4000	CCSc1nnc(NC(=O)CC)s1		
> 4000	CCOc1ccc2nc(NC(=O)CC)sc2c1		
> 4000	CCC(=O)Nc1nnc(CC)s1		
